Data from ChEMBL document CHEMBL1142287, “Anti-Pneumocystis carinii and antiplasmodial activities of primaquine-derived imidazolidin-4-ones” (Bioorg Med Chem Lett, 2008).

Assays:
Plasmodium falciparum = test: Antiplasmodial activity against chloroquine-resistant Plasmodium falciparum W2; assay type: functional, organism-based
Procedure, shortened: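 Parasite development assay against P. falciparum W2, run by the authors' earlier method. Values in μM, each the average of at least three determinations.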

Pneumocystis carinii = test: Antimicrobial activity against Pneumocystis carinii assessed as ATP levels after 72 hrs by luciferase assay; assay type: functional, organism-based
Procedure, shortened: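 P. carinii organism preparations screened before use for microbial contamination, ATP content, karyotype and host cell content. Compounds incubated with organisms for 72 h, then ATP measured as relative light units. Each concentration tested in triplicate wells and averaged, with triplicate runs using separate organism isolation batches. Activity averaged from at least three determinations.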

[1] = Half life of hydrolysis in buffer at pH 7.4; assay type: ADME
Procedure, shortened: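 Hydrolytic stability followed in pH 7.4 buffer at 37 °C; half-life derived from the decay.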

Row | IC50 (Pneumocystis carinii) [µM] | SMILES | IC50 (Plasmodium falciparum) [µM] | IC50 (Pneumocystis carinii; Pneumocystis carinii, 72 h) [µM] | half-life [1] [h]
1 | – | COc1cc(NC(C)CCCN2C(=O)CNC2(C)C)c2ncccc2c1 (configuration not stated) | 9.08 | 23 | –
2 | – | COc1cc(NC(C)CCCN2C(=O)[C@H](C)NC23CCC(C)CC3)c2ncccc2c1 (some centres not stated) | – | 23 | –
3 | – | COc1cc(NC(C)CCCN2C(=O)[C@H](Cc3ccccc3)NC2(C)C)c2ncccc2c1 (some centres not stated) | > 50 | 32 | –
4 | – | COc1cc(NC(C)CCCN2C(=O)[C@H](C)NC2(C)C)c2ncccc2c1 (some centres not stated) | > 50 | 226 | –
5 | – | COc1cc(NC(C)CCCN2C(=O)CNC23CCCCC3)c2ncccc2c1 (configuration not stated) | > 50 | 43 | –
6 | – | COc1cc(NC(C)CCCN2C(=O)C(Cc3ccccc3)NC2c2ccccc2C)c2ncccc2c1 (stereo in doubt; 2m2) | – | 13 | –
7 | – | COc1cc(NC(C)CCCN2C(=O)[C@H](Cc3ccccc3)NC23CCCC3)c2ncccc2c1 (some centres not stated) | > 50 | 12 | –
8 | – | COc1cc(NC(C)CCCN)c2ncccc2c1 (configuration not stated) [PRIMAQUINE] | – | 2.5 | –
9 | – | COc1cc(NC(C)CCCN2C(=O)[C@H](C(C)C)NC23CCCCC3)c2ncccc2c1 (some centres not stated) | > 50 | 26 | –
10 | – | COc1cc(NC(C)CCCN2C(=O)[C@H](C(C)C)NC23CCCCCC3)c2ncccc2c1 (some centres not stated) | 8.89 | 6 | > 240
11 | – | COc1cc(NC(C)CCCN2C(=O)[C@H](CC(C)C)NC23CCCCCC3)c2ncccc2c1 (some centres not stated) | 2.63 | 4.1 | –
12 | 21 | COc1cc(NC(C)CCCN2C(=O)C(Cc3ccccc3)NC2c2ccccc2C)c2ncccc2c1 (stereo in doubt; 2m1) | – | – | –
13 | – | COc1cc(NC(C)CCCN2C(=O)[C@H](C(C)C)NC23CCCC3)c2ncccc2c1 (some centres not stated) | > 50 | 23 | –
14 | – | COc1cc(NC(C)CCCN2C(=O)[C@H](C(C)C)NC2(C)C)c2ncccc2c1 (some centres not stated) | > 50 | 40 | –
15 | – | COc1cc(NC(C)CCCN2C(=O)[C@H](C)NC23CCCCCC3)c2ncccc2c1 (some centres not stated) | 2.42 | 1.9 | –
